According to ChEMBL document CHEMBL4130342, “New semi-synthetic analogs of oleuropein show improved anticancer activity in vitro and in vivo” (Eur J Med Chem, 2017):

Legend:
MCF7 = experiment: Antiproliferative activity against human MCF7 cells after 72 hrs by MTT reduction assay; assay type: functional, cell-based; settings: MCF7, 72 h
In short: (§1)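 MTT reduction assay; adherent lines left to adhere overnight, suspension lines (HL-60, K562) seeded on the day. […] Incubation was 72 h at 37°C, with MTT added for the last 4 h. OD read at 545 nm (reference 690 nm). IC50 from 100(A0-A)/A0=50; means ± SD of 3 independent experiments.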

PBMC [1] = experiment: Induction of apoptosis in human PBMC assessed as necrotic cells at 400 ug/ml after 24 hrs by propidium iodide staining-based flow cytometric method (reference value: 1%); assay type: cell-based
PBMC [2] = experiment: Induction of apoptosis in human PBMC assessed as early apoptotic cells at 500 ug/ml after 24 hrs by propidium iodide staining-based flow cytometric method (reference value: 0.1%); assay type: cell-based
PBMC [3] = experiment: Induction of apoptosis in human PBMC assessed as necrotic cells at 500 ug/ml after 24 hrs by propidium iodide staining-based flow cytometric method (reference value: 1%); assay type: cell-based
B16-F1 [4] = experiment: Antiproliferative activity against mouse B16-F1 cells after 72 hrs by MTT reduction assay; assay type: functional, cell-based; settings: B16-F1, 72 h; in short: as §1
B16-F1 [5] = experiment: Induction of apoptosis in mouse B16-F1 cells assessed as early apoptotic cells at 283.90 uM after 24 hrs by propidium iodide staining-based flow cytometric method (reference value: 0.5%); assay type: functional
B16-F1 [6] = experiment: Induction of apoptosis in mouse B16-F1 cells assessed as early apoptotic cells at 283.90 uM after 48 hrs by propidium iodide staining-based flow cytometric method (reference value: 0.2%); assay type: functional
B16-F1 [7] = experiment: Induction of apoptosis in mouse B16-F1 cells assessed as necrotic cells at 283.90 uM after 48 hrs by propidium iodide staining-based flow cytometric method (reference value: 1%); assay type: functional
B16-F1 [8] = experiment: Induction of apoptosis in mouse B16-F1 cells assessed as late apoptotic cells at 283.90 uM after 72 hrs by propidium iodide staining-based flow cytometric method (reference value: 1.4%); assay type: functional
B16-F1 [9] = experiment: Induction of apoptosis in mouse B16-F1 cells assessed as necrotic cells at 283.90 uM after 72 hrs by propidium iodide staining-based flow cytometric method (reference value: 2.5%); assay type: functional
B16-F1 [10] = experiment: Antitumor activity against mouse B16-F1 cells allografted in ip dosed C57BL/6 mouse assessed as tumor growth inhibition administered every other day up to day 29 measured on day 29 post last dose; assay type: functional, organism-based
In short: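 Male C57BL/6 mice, 6-8 weeks old, received 10^5 B16.F1 cells sc in the right flank on day 0. From day 11 (palpable tumors), 5 mice/group were randomized and given ip doses in 200 µL PBS every other day, 8 doses in total, up to day 29. Control group received PBS. Tumors were measured by caliper every two days; volume = 1/2(length × width²).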

Mus musculus [11] = experiment: (§2) In vivo induction of tumor-reactive immune response in C57BL/6 mouse allografted with mouse B16-F1 cells assessed as splenocyte-mediated NK-sensitive mouse YAC-1 cell lysis at 600 ug, ip administered every other day up to day 29 measured on day 29 post last dose by flow cytometric method (reference value: 1.2 to 1.7); assay type: functional
In short: (§3)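 Male C57BL/6 mice (6-8 wk) were injected sc in the right flank with 10⁵ B16.F1 cells in PBS on day 0. From day 11, when tumors were palpable, they received ip doses in 200 µL PBS every other day (8 doses; 5 mice/group). On day 29, splenocytes were co-cultured unstimulated with targets at E:T 100:1 for 6 h at 37°C. CD107a/b MFI was read by flow cytometry, 2 mice/group tested individually.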

Mus musculus [12] = experiment: as §2, with “syngeneic” for “NK-sensitive”, “B16-F1” for “YAC-1”, “300” for “600”, “3.3” for “1.2”, “3.9)” for “1.7)”; assay type: functional; in short: as §3

What does the source list for `C/C=C1/[C@H](O[C@@H]2O[C@H](CO)[C@@H](O)[C@H](O)[C@H]2O)OC=C(C(=O)OC)[C@H]1CC(=O)OCCc1ccc(O)c(O)c1` [OLEUROPEIN]?
IC50 (MCF7): 162 to 170 µM; Activity (PBMC [1]): 4.3%; Activity (PBMC [2]): 3.1%; Activity (PBMC [3]): 10.3%; IC50 (B16-F1 [4]): 284 µM; Activity (B16-F1 [5]): 9.3%; Activity (B16-F1 [6]): 13.6%; Activity (B16-F1 [7]): 4.2%; Activity (B16-F1 [8]): 15.5%; Activity (B16-F1 [9]): 21.8%; TGI (B16-F1 [10]): Dose-dependent effect; Flu intensity (Mus musculus [11]): 2.9 - 3.3; Flu intensity (Mus musculus [12]): 3.2 - 3.9
